Measured values taken from paper PMC10125284 (ACS Bio & Med Chem Au, 2022).
Entries after “also recorded” stand apart in the source; their conditions may differ. Read-outs that look alike come from different tables or passages of the source.

Key:
Tsr [1] = target: T1, Tsr (Escherichia coli, UniProt P02942); experiment: Microfluidic chemotaxis assay, UU1250 expressing Tsr as sole receptor; assay type: cell-based; details: UU1250 expressing wild-type Tsr as sole receptor and GFP
Tar [2] = target: T2, Tar (Escherichia coli, UniProt P07017); experiment: Microfluidic chemotaxis assay, UU1250 expressing Tar as sole receptor; assay type: cell-based; details: cells expressing Tar as sole receptor
Tsar [3] = target: T3, Tsar (Escherichia coli, UniProt P02942+P07017); experiment: Microfluidic chemotaxis assay, UU1250 expressing hybrid Tsar as sole receptor; assay type: cell-based; details: cells expressing hybrid Tsar as sole receptor
Tasr [4] = target: T4, Tasr (Escherichia coli, UniProt P02942+P07017); experiment: Microfluidic chemotaxis assay, UU1250 expressing hybrid Tasr as sole receptor; assay type: cell-based; details: cells expressing hybrid Tasr as sole receptor
[5] = tested on: wild-type E. coli strain RP437; experiment: Microfluidic chemotaxis assay, wild-type strain RP437; assay type: cell-based, Escherichia coli; details: wild-type E. coli RP437, all five chemoreceptors
Tsr^R64A = Tsr^R64A (Escherichia coli, UniProt P02942, R64A); experiment: Microfluidic chemotaxis assay, cells expressing Tsr^R64A as sole receptor; assay type: cell-based
Tsr^N68A [6] = target: T5, Tsr^N68A (Escherichia coli, UniProt P02942, N68A); experiment: Microfluidic chemotaxis assay, cells expressing Tsr^N68A as sole receptor; assay type: cell-based
Tsr^R64AN68A = Tsr^R64AN68A (Escherichia coli, UniProt P02942, N68A/R64A); experiment: Microfluidic chemotaxis assay, cells expressing Tsr^R64AN68A as sole receptor; assay type: cell-based
Tsr [7] = target: T1, Tsr; experiment: FRET; assay type: cell-based; details: for effect of adaptation to L-serine on FRET response to ligand: Tsr adapted to 200 μM L-serine; for FRET response (kinase activity): Tsr as sole receptor, buffer-adapted
Tar [8] = target: T2, Tar; experiment: FRET assay, cells expressing Tar as sole receptor; assay type: cell-based
Tsar [9] = target: T3, Tsar; experiment: FRET assay, cells expressing Tsar as sole receptor; assay type: cell-based
Tasr [10] = target: T4, Tasr; experiment: FRET assay, cells expressing Tasr as sole receptor; assay type: cell-based
wild-type RP437 = experiment: FRET assay, wild-type RP437; assay type: cell-based, Escherichia coli
Tsr-LBD [11] = target: T6, Tsr-LBD (Escherichia coli, UniProt P02942); experiment: Microscale thermophoresis; assay type: binding; details: for binding to Tsr-LBD in competition (MST): pocket saturated with high concentration of L-serine (25 mM)
T6 sequence (P02942 30-190): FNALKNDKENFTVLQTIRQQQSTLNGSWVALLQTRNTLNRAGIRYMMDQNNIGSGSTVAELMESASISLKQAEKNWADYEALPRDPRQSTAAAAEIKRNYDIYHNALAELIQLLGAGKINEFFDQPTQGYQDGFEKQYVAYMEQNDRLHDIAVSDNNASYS
Summary of the method: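 Tsr residues 30-190 carrying an N-terminal 6×His tag were expressed in E. coli after 1 mM IPTG induction for 6 h at 28 °C. The protein was purified by Ni affinity and gel filtration (50 mM Tris-HCl pH 8.0, 200 mM NaCl) and labelled with a RED-tris-NTA His-tag dye. Compound serial dilutions in HEPES buffer were mixed 1:1 with protein and read in capillaries at 60% excitation and 20% MST power. Kd came from dose-response fits of normalised traces, temperature-jump/thermophoresis mode.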

Tsr^N68A [12] = target: T5, Tsr^N68A; experiment: FRET assay, cells expressing Tsr^N68A as sole receptor; assay type: cell-based
Tsr-LBD [13] = target: T6, Tsr-LBD; details: read-out: Kd, previously reported; cited from earlier work

Sequence of Tsr^R64AN68A (P02942 whole entry R64A/N68A): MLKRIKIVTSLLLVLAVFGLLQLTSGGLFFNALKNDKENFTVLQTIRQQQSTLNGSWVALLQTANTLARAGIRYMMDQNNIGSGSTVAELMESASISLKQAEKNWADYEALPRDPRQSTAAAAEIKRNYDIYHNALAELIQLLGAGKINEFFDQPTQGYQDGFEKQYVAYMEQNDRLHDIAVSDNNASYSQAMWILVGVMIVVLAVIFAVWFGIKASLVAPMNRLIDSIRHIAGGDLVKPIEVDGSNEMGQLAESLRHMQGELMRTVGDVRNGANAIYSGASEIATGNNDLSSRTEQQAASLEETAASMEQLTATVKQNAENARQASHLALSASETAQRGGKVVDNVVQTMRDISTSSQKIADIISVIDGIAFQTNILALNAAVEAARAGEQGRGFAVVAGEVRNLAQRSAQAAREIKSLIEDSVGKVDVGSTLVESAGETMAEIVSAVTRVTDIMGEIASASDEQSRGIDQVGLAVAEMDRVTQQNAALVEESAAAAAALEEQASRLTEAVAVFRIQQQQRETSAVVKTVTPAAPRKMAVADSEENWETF
T3 sequence (P02942 1-201): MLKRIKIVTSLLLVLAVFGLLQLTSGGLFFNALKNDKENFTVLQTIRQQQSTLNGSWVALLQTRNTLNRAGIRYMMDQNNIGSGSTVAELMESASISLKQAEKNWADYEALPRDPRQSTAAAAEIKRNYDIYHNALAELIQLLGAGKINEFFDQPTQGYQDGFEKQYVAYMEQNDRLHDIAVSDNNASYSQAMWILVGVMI
T3 sequence (P07017 200-553): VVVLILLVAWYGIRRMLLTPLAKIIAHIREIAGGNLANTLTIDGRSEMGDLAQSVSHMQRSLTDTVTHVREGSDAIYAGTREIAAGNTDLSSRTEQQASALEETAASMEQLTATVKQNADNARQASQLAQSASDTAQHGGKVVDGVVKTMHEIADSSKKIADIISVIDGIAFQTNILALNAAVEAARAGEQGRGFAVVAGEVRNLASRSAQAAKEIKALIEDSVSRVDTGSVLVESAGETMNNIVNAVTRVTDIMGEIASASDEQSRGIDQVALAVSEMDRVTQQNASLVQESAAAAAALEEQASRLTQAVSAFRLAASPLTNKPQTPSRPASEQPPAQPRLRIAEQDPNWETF
T1 sequence (P02942 whole entry): as the sequence (P02942 whole entry R64A/N68A) above, with A64R, A68N counted along it
T2 sequence (P07017 whole entry): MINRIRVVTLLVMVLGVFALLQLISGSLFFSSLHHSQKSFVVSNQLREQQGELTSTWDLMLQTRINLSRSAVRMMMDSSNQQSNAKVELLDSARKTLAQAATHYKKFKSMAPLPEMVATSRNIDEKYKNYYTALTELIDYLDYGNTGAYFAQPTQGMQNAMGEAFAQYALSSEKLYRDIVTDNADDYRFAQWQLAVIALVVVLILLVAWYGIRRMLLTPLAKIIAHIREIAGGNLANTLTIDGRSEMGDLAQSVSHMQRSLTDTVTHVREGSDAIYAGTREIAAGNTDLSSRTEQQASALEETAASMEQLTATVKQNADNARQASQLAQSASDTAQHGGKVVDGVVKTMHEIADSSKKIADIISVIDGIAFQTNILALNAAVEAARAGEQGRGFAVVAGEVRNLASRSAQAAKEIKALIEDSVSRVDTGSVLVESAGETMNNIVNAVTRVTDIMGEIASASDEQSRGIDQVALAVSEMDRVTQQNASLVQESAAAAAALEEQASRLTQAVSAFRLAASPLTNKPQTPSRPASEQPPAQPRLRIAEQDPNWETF
T4 sequence (P07017 1-199): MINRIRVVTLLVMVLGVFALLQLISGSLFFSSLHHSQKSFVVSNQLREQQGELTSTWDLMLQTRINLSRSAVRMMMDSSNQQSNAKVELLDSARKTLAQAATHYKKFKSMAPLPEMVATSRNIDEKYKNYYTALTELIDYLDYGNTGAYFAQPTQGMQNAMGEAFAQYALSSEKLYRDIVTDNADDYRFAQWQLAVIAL
T4 sequence (P02942 202-551): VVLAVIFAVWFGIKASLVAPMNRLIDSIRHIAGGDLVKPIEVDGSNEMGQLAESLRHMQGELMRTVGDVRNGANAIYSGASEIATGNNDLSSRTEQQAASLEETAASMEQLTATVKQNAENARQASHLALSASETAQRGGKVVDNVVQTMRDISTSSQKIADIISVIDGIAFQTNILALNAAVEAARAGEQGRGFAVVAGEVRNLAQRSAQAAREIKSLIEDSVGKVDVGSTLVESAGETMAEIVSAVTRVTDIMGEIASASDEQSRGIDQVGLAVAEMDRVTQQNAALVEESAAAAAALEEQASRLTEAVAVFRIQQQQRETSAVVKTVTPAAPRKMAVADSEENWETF
Sequence of Tsr^R64A (P02942 whole entry R64A): as the sequence (P02942 whole entry R64A/N68A) above, with A68N counted along it
T5 sequence (P02942 whole entry N68A): as the sequence (P02942 whole entry R64A/N68A) above, with A64R counted along it

Structure (SMILES) | chemotactic response (microfluidic) (Tsr [1]) | chemotactic response (microfluidic) (Tar [2]) | chemotactic response (microfluidic) (Tsar [3]) | chemotactic response (microfluidic) (Tasr [4]) | chemotactic response (microfluidic) [5] | chemotactic response (microfluidic), compared with wild-type Tsr (Tsr^R64A) | chemotactic response (microfluidic), compared with wild-type Tsr (Tsr^N68A [6]) | chemotactic response (microfluidic), compared with wild-type Tsr (Tsr^R64AN68A) | effect of adaptation to L-serine on FRET response to ligand (Tsr [7]) | FRET response (kinase activity) (Tsr [7]) | FRET response (Tar [8]) | FRET response (Tsar [9]) | FRET response (Tasr [10]) | FRET response (wild-type RP437) | Kd (Tsr-LBD [11]) [mM] | binding to Tsr-LBD in competition (MST) (Tsr-LBD [11]) | FRET response (Tsr^N68A [12]) | Kd (Tsr-LBD [13]) [mM]
NC1(C(=O)O)CCCCC1 [ACHC, 1-aminocyclohexanecarboxylic acid] | robust repellent response | did not show obvious responses | robust repellent responses | did not show obvious responses | robust repellent responses | weaker repellent responses | weaker repellent responses; also recorded: weak repellent response | weaker repellent responses | significantly inhibited | repellent response | no or only a weak response | repellent response | no or only a weak response | repellent response | 10.6 ± 2.4 | could not bind | – | –
CC(C)C[C@H](N)C(=O)O [L-leucine] | repellent response | no response | repellent responses | no response | repellent responses | no response or much weaker responses | attractant response | no response or much weaker responses | significantly inhibited | repellent response | – | – | – | – | 23.6 ± 6.8 | could not bind | strong attractant response | –
N[C@@H](CO)C(=O)O [L-serine] | drifted up the L-serine gradient | – | – | – | – | weaker attractant responses | weaker attractant responses | weaker attractant responses | – | attractant response | – | – | – | – | 0.207 | – | – | 0.0356
